Columns and labels:
[1] = Cytotoxicity against human Hep3B cells after 72 hrs by MTT colorimetric method; type: functional, cell-based, Hep 3B2
Summary of the method: (§1)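 Cell lines from ATCC, grown in RPMI-1640 with 10% FBS, 100 U/mL penicillin and 100 µg/mL streptomycin at 37 °C, humidified 5% CO₂. Seeded at 5000-10000 cells/well, treated on day two for 72 h. Attached cells then given MTT (0.5 mg/mL, 1 h), formazan solubilized in DMSO, colorimetric readout. IC₅₀ values reported.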

MCF7 = assay: Cytotoxicity against human MCF7 cells after 72 hrs by MTT colorimetric method; type: functional, cell-based; settings: MCF7, 72 h; summary of the method: as §1
MDA-MB-231 = assay: Cytotoxicity against human MDA-MB-231 cells after 72 hrs by MTT colorimetric method; type: functional, cell-based; settings: MDA-MB-231, 72 h; summary of the method: as §1
A549 = assay: Cytotoxicity against human A549 cells after 72 hrs by MTT colorimetric method; type: functional, cell-based; settings: A549, 72 h; summary of the method: as §1
HepG2 = assay: Cytotoxicity against human HepG2 cells after 72 hrs by MTT colorimetric method; type: functional, cell-based; settings: HepG2, 72 h

| Compound | IC50 [1] | IC50 (MCF7) | IC50 (MDA-MB-231) | IC50 (A549) | IC50 (HepG2) |
| --- | --- | --- | --- | --- | --- |
| COc1cc(OC)c2c(=O)cc(C3(O)C=CC(=O)C=C3)oc2c1 | 670 nM | 1210 nM | 540 nM | 1270 nM | 5030 nM |
| COc1cccc2c1C(=O)c1c(O)c3c(c(O)c1C2=O)C[C@@](O)(C(=O)CO)C[C@@H]3O[C@H]1C[C@H](N)[C@H](O)[C@H](C)O1 [DOXORUBICIN] | 620 nM | 740 nM | 140 nM | 360 nM |  |
| COCOc1cc(O)c2c(=O)cc(C3(O)C=CC(=O)C=C3)oc2c1 | 2390 nM | 5240 nM | 1730 nM | 24600 nM | 15600 nM |
| COC1(c2cc(=O)c3ccccc3o2)C=CC(=O)C=C1 | 5410 nM | 7990 nM | 5490 nM | > 74600 nM | 40900 nM |
| COc1cc(O)c2c(=O)cc(C3(O)C=CC(=O)C=C3)oc2c1 | 670 nM | 1700 nM | 430 nM | 3100 nM | 570 nM |
| COC1(c2cc(=O)c3ccc4ccccc4c3o2)C=CC(=O)C=C1 | 600 nM | 2960 nM | 1070 nM | 28300 nM | 14400 nM |
| COC1(c2cc(=O)c3c(O)cccc3o2)C=CC(=O)C=C1 | 2320 nM | 5460 nM | 1900 nM | 57600 nM | 26900 nM |
| COC1(c2cc(=O)c3c(ccc4ccccc43)o2)C=CC(=O)C=C1 | 1100 nM | 2700 nM | 1160 nM | 25800 nM | 9940 nM |
| COc1cc(OC)c2c(=O)cc(C3(OC)C=CC(=O)C=C3)oc2c1 | 3780 nM | 4210 nM | 4700 nM | > 61000 nM | 27000 nM |
| O=C1C=CC(O)(c2cc(=O)c3c(O)cc(O)cc3o2)C=C1 [PROTOAPIGENONE] | 2270 nM | 3740 nM | 1430 nM | 13800 nM | 8110 nM |
| O=C1C=CC(O)(c2cc(=O)c3c(ccc4ccccc43)o2)C=C1 | 300 nM | 660 nM | 390 nM | 1810 nM | 3550 nM |
| O=C1C=CC(O)(c2cc(=O)c3ccccc3o2)C=C1 | 1260 nM | 1730 nM | 710 nM | 5240 nM | 6730 nM |
| O=C1C=CC(O)(c2cc(=O)c3c(O)cccc3o2)C=C1 | 1300 nM | 3440 nM | 670 nM | 5070 nM | 4960 nM |

Reference: ChEMBL document CHEMBL1148704, “First total synthesis of protoapigenone and its analogues as potent cytotoxic agents” (J Med Chem, 2007)
